Source: PubChem
PfM18AAP inh = PfM18AAP enzyme inhibition | recombinant PfM18AAP, H-Glu-NHMec fluorogenic cleavage | inhibition, % at 7.35 µM | hit rate 1.2% among 290,000 | AID 1822;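 active = inhibition above the campaign mean inhibition over all tested compounds plus 3 SD, cut at about 28% in these data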;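 also: 0% = plate median of test compound wells and 100% = 2 mM ZnCl2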
Hck-Nef inh = inhibitors of human Hck kinase activated by Nef. Recombinant Hck-YEEI plus Nef, Z-Lyte FRET kinase assay. inhibition, % at 20 µM. hit rate 0.68% among 220,000. AID 463187;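 active = Hck-Nef kinase inhibition above about 50%, limit read from the data; inactive = inhibition below that limit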;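 also: 0% = DMSO with Hck plus Nef and 100% = Hck alone without Nef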
RBBP9 inh = blocks human serine hydrolase RBBP9; O75884; recombinant RBBP9, FP-Rh probe fluorescence polarization; inhibition, % at 7.94 µM; hit rate 0.2% among 220,000; AID 1515;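 active = inhibition above the campaign mean of all tested compounds plus 3 SD, cut at about 14% in these data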;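 also: plate controls were DMSO wells with RBBP9 for no effect and wells lacking RBBP9 protein for full effect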
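Material: RBBP9 protein. Amount: RBBP9 at 2.5 µM in dispensed solution, before mixing. Schedule: 30 min then 45 min, 25 °C. Medium: Tris buffer pH 8.0, NaCl, Pluronic. Measured by: fluorescence polarization. Measure: percent inhibition from mP, scaled between DMSO and no-protein wells. Replication: one well per compound.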
RanGTP-Impb inh = disruptors of Ran-importin-beta complex formation – biochemical, FRET, CFP-Ran, YFP-importin-beta, homogeneous, primary screen. cell-free CFP-Ran/YFP-importin-beta FRET ratio. inhibition, % (concentration not given with the values). hit rate 1.1% among 300,000. AID 2216;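 active = more than half of the replicate wells show a fall in the fluorescence ratio signal beyond about 16%, limit read from the data, passing the limit was not always enough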;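 also: 0% = DMSO wells and 100% = Ran loaded with GDP instead of GTP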
Runt-CBFb FRET = Runt domain-CBFb interaction inhibition | AID 1496 | Q01196+Q13951 | hit rate 0.46% among 220,000 | inhibition, % at 20 µM | Cerulean-Runt/Venus-CBFb FRET ratio 530/480, 1 h;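 active = inhibition over about 50% at 20 µM in the single-dose screen, limit read from the data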;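 also: 0% = DMSO wells and 100% = excess unlabeled CBFb competitor control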
Target sequence (Q01196 whole entry, looked up, the tested form may be a part): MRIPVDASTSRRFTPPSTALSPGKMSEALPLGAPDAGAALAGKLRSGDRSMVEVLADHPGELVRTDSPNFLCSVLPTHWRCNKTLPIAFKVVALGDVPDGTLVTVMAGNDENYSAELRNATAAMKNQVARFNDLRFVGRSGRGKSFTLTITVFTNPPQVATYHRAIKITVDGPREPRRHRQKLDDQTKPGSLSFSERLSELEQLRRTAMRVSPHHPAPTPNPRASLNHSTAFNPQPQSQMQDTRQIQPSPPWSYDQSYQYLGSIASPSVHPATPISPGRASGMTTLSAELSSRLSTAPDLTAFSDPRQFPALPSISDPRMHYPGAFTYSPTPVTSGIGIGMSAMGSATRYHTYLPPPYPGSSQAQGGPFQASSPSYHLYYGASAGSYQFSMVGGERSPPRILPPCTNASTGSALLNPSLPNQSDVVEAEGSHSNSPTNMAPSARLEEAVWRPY
Target sequence (Q13951 whole entry, looked up, the tested form may be a part): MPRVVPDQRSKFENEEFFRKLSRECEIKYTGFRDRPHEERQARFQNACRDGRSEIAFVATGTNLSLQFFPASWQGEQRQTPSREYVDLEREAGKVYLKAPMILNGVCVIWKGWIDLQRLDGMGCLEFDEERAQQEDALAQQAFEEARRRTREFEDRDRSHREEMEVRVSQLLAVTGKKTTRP
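Measured by: fluorescence energy transfer, 422 nm excitation, 530/480 nm emission; test system: Cerulean-tagged RUNX1 Runt domain (FRET donor) fusion protein; buffer or medium: Tris pH 7.5 buffer with BSA; compound: one dose, 20 µM compound, 1% DMSO; times: two 1 h room-temperature incubations shielded from light; benchmarks: unlabeled CBFb 5 µM, positive control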
Runt-SMMHC FRET = blocks binding of human RUNX1 Runt domain to CBFb-SMMHC; hit rate 0.74% among 220,000; inhibition, % at 20 µM; Cerulean-Runt/Venus-CBFb-SMMHC FRET ratio 530/480, 1 h; Q01196+Q13951;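 active = mean inhibition across duplicate retests at 20 µM reaching about 50%, limit read from the data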;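 also: 0% = DMSO wells and 100% = wells with excess untagged CBFb-SMMHC; inhibitors lower the FRET ratio by blocking Runt binding to CBFb-SMMHC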
Hck Nef conf = confirmation of Hck-Nef kinase inhibitors. Recombinant Hck-YEEI:Nef, Z-Lyte FRET kinase assay. AID 463188. shares compounds with Hck-Nef inh. calls only at 10 µM. hit rate 28% among 1,300;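 active = average inhibition of at least 50%, with Z-scores no higher than 3 in both the phospho-tyrosine peptide and fluorescence counterscreens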
An asterisk follows results filed as active. Sampled rows, rich in hits. Any-hit rate of the full collection: about 2.9%.

For CCOC(=O)N1CCN(C(=O)c2ccc3c(=O)n(-c4ccc(F)cc4)c(=S)[nH]c3c2)CC1 the results were PfM18AAP inh -4.0, Hck-Nef inh 53.2*, RBBP9 inh -3.6, RanGTP-Impb inh 2.3, Runt-CBFb FRET -0.2, Runt-SMMHC FRET 2.4 and Hck Nef conf inactive.
O=C(NC1CC(=O)N(c2ccccc2)C1)N1CCN(C(=O)c2ccco2)CC1 (stereo unspecified) was read as RanGTP-Impb inh 1.5.
Screening COC(=O)c1cc(S(=O)(=O)N2c3ccccc3CC2C)cn1C (stereo unspecified) returned PfM18AAP inh 0.3 and RanGTP-Impb inh -0.5.
`CCN(CC)Cc1c(O)ccc2c(-c3ccccc3)cc(=O)oc12` gave PfM18AAP inh 8.3, Hck-Nef inh 3.6, RBBP9 inh 3.4, RanGTP-Impb inh 1.1, Runt-CBFb FRET -18.0 and Runt-SMMHC FRET -71.1.
`CCc1cc(=O)n2[nH]c(-c3ccccc3)c(-c3ccccc3)c2n1` gave PfM18AAP inh -3.3 and RanGTP-Impb inh 3.9.
Screening CCOC(=O)CCc1c(C)c2ccc(O)cc2oc1=O returned PfM18AAP inh -7.8, Hck-Nef inh 90.1*, RBBP9 inh -5.5, RanGTP-Impb inh 0.6, Runt-CBFb FRET 40.0 and Runt-SMMHC FRET 90.7*.
`Cc1cccn2c(=O)c3cc(C(=O)NCc4ccco4)c(=N)n(C4CCCC4)c3nc12` gave PfM18AAP inh 23.1 and RanGTP-Impb inh 130.0*.
For CCCn1c(=S)[nH]c2cc(OC)c(OC)cc2c1=O the results were PfM18AAP inh 2.1, Hck-Nef inh 15.4, RBBP9 inh -2.9, RanGTP-Impb inh 1.4, Runt-CBFb FRET 2.7 and Runt-SMMHC FRET -1.0.
Screening CNC(=S)Nc1ccc(C23CC4CC(CC(C4)C2)C3)cc1 returned PfM18AAP inh 2.0, Hck-Nef inh -0.2, RBBP9 inh -8.5, RanGTP-Impb inh 0.0, Runt-CBFb FRET 1.6 and Runt-SMMHC FRET -1.2.
COc1ccc(/C=c2\s/c(=C\C(=O)C(C)(C)C)[nH]c2=O)cc1O was read as PfM18AAP inh 19.1, Hck-Nef inh 70.9*, RBBP9 inh 11.4, RanGTP-Impb inh inconclusive, Runt-CBFb FRET -4.2, Runt-SMMHC FRET -36.9 and Hck Nef conf active.
CCOC(=O)c1c(NC(=O)/C=C/C(=O)O)sc(C)c1-c1ccc(C)c(C)c1 was read as PfM18AAP inh 9.3, Hck-Nef inh 29.8, RBBP9 inh -7.3, RanGTP-Impb inh 7.7, Runt-CBFb FRET 1.3 and Runt-SMMHC FRET -5.4.
Screening COc1ccc(-c2cc(C(=O)N(C)CC(=O)Nc3cccc(F)c3)c3ccccc3n2)cc1 returned RanGTP-Impb inh -0.7.
`CCn1c(=N)c(S(=O)(=O)c2ccc(C)cc2)cc2c(=O)n3ccccc3nc21` gave PfM18AAP inh -14.3, Hck-Nef inh 14.4, RBBP9 inh -9.3 and RanGTP-Impb inh -1.4.
For CCC(=O)/C=C1\Sc2ccc(OC)cc2N1CCO the results were PfM18AAP inh 29.5*, Hck-Nef inh 0.4, RBBP9 inh -12.0, RanGTP-Impb inh 2.9, Runt-CBFb FRET 0.5 and Runt-SMMHC FRET -1.1.
Screening CC1CCC2(CC1)NC(=O)N(CC(=O)Nc1sc3c(c1C(N)=O)CCC3)C2=O (stereo unspecified) returned PfM18AAP inh 7.2, Hck-Nef inh 63.8*, RBBP9 inh 13.2, RanGTP-Impb inh 1.7, Runt-CBFb FRET 1.9, Runt-SMMHC FRET -5.2 and Hck Nef conf active.
Screening Nc1nc(N)c2nc(-c3ccccc3)c(N)nc2n1 returned PfM18AAP inh -4.9, Hck-Nef inh 27.5, RBBP9 inh -4.6, RanGTP-Impb inh -1.5, Runt-CBFb FRET 26.4 and Runt-SMMHC FRET 55.9*.
Screening O=S(=O)(Nn1c(O)c(C=C2N=c3ccccc3=N2)sc1=S)c1ccccc1 returned PfM18AAP inh 25.1, Hck-Nef inh 6.9, RBBP9 inh -4.5, RanGTP-Impb inh 5.0, Runt-CBFb FRET 5.5 and Runt-SMMHC FRET -6.5.
`O=C(CCc1c[nH]c2ccccc12)NC(Cc1ccccc1)C(=O)O` (stereo unspecified) gave PfM18AAP inh 5.2 and RanGTP-Impb inh 1.6.
`COc1ccc(C2CC(c3cccs3)=NN2c2ccc(C=O)cc2)cc1` (stereo unspecified) gave PfM18AAP inh 10.4, Hck-Nef inh 53.9*, RBBP9 inh -2.6, RanGTP-Impb inh -48.0, Runt-CBFb FRET 4.0, Runt-SMMHC FRET 73.1* and Hck Nef conf inactive.
c1coc(CNc2c3c(nc4ccccc24)CCC3)c1 was read as PfM18AAP inh 9.6, Hck-Nef inh 7.1, RBBP9 inh -3.9, RanGTP-Impb inh 78.9*, Runt-CBFb FRET 12.3 and Runt-SMMHC FRET 44.4.
COc1cccc(=O)c2c(C)n(CC(=O)c3ccccc3)c(C)c12 was read as PfM18AAP inh 2.4, Hck-Nef inh 52.8*, RBBP9 inh -5.3, RanGTP-Impb inh 0.7, Runt-CBFb FRET -4.2, Runt-SMMHC FRET -34.8 and Hck Nef conf inactive.
`CCC(=O)/C=C1\Sc2ccc(OC)cc2N1CC` gave PfM18AAP inh 9.4, Hck-Nef inh 1.8, RBBP9 inh -8.3, RanGTP-Impb inh 1.3, Runt-CBFb FRET 19.5 and Runt-SMMHC FRET 2.7.
Screening CCCCOC(=O)Nc1ccc(S(=O)(=O)Nc2ncccn2)cc1 returned PfM18AAP inh 1.6, Hck-Nef inh 7.7, RBBP9 inh -6.1, RanGTP-Impb inh 1.8, Runt-CBFb FRET 1.7 and Runt-SMMHC FRET -2.6.
c1ccc(-c2ccc(-c3nccc4ccccc34)[nH]2)cc1 was read as PfM18AAP inh 7.2, Hck-Nef inh 56.9*, RBBP9 inh -20.5, Runt-CBFb FRET 29.6 and Runt-SMMHC FRET 60.7*.
Screening COc1ccc2nc3c(cc2c1)c(NC(=O)C1CCCO1)nn3CC(C)C (stereo unspecified) returned PfM18AAP inh 13.2, Hck-Nef inh 59.4*, RBBP9 inh -3.2, RanGTP-Impb inh 119.1*, Runt-CBFb FRET 11.9, Runt-SMMHC FRET 60.9* and Hck Nef conf inactive.
`Cc1c(O)ccc2c(CN3CCN(CCO)CC3)cc(=O)oc12` gave PfM18AAP inh 1.2, Hck-Nef inh 62.8*, RBBP9 inh 1.5, RanGTP-Impb inh 55.8*, Runt-CBFb FRET 4.6, Runt-SMMHC FRET 78.7* and Hck Nef conf inactive.
For C=CCN(CC=C)C(=O)c1cc(Cl)ccc1[N+](=O)[O-] the results were PfM18AAP inh -3.3, Hck-Nef inh 64.4*, RBBP9 inh -5.5, RanGTP-Impb inh 0.4, Runt-CBFb FRET 0.7, Runt-SMMHC FRET -1.9 and Hck Nef conf inactive.
`COc1cc(/C=C(\C#N)C(=O)N2CCCCC2)ccc1O` gave PfM18AAP inh 6.2 and RanGTP-Impb inh 3.3.
O=C(NCC(c1ccco1)N1CCOCC1)C1CCCCC1 (stereo unspecified) was read as RanGTP-Impb inh 0.9.
